AI-2 QS mod = modulates the Vibrio harveyi AI-2 quorum sensing system. Vibrio harveyi JMH597 AI-2 luminescence/OD600 ratio, 9 h; active compounds read low; strain lacks LuxN and CqsS sensors; 0 = neutral-control median. activity change, % at 7.5 µM. 300,000 tested, 0.4% active. AID 2094; in the data active = activity change below about -75%, passing the limit was not always enough;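 note: luminescence divided by OD600 gain over 9 h not by final OD600 alone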
HSF1 inhib = HSF1 inhibition; activity change, negative = inhibition, % at 7.5 µM (by protocol); NIH3T3-HGL HSE-luciferase, MG132-induced, luminescence 8 h; active compounds read low; 300,000 tested, 0.77% active;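 active = more than half of replicate wells show activity change below -50%, luminescence cut by over half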;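 note: luciferase reports HSF-1 transcriptional activity via heat shock element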
PHOSPHO1 block = inhibitors of human PHOSPHO1 phosphatase. recombinant PHOSPHO1, absorbance phosphatase assay. 290,000 tested, 1.1% active. inhibition, % at 13.3 µM; in the data active = inhibition above about 60%
Target sequence (Q8TCT1 whole entry, looked up): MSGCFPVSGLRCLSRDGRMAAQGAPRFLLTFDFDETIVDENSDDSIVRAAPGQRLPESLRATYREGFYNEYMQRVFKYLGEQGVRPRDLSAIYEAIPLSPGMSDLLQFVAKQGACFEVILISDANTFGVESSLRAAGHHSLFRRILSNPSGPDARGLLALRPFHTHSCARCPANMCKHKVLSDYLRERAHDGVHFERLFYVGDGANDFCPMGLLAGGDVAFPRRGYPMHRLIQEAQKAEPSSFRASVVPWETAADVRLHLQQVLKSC
HSF1 activator = increases HSF-1 driven luciferase reporter signal. NIH3T3-HGL HSF-1 luciferase reporter, MG132, 8 h; 100% = twice DMSO control signal. activation, % at 9 µM. 300,000 tested, 1.7% active. AID 504408;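 active = mean replicate activation of at least 50% with a set share of replicates each reaching 50%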
HCV core dimer = blocks dimerization of HCV core protein. TR-FRET GST/Flag-core106 dimerization, 1536-well. inhibition, % at 5 µM. 300,000 tested, 0.33% active. AID 1899;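 active = inhibition above the mean of all tested compounds plus 3 SD, set per screening campaign, cut at about 45% in these data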
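System: GST-tagged and Flag-tagged HCV core protein residues 1-106 / Input: core106 proteins, GST 13.5 nM and Flag 17 nM / Buffer or medium: KF-containing HEPES buffer, pH 7.45, DTT, CHAPS, BSA / Probe or stimulus: Eu-anti-GST and XL665-anti-Flag labelled anti-tag antibodies / Schedule: 4 h, 22.5 °C incubation / Technique: TR-FRET 671 and 617 nm emission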
ALR H2O2 inh = human ALR oxidase inhibition via reduced H2O2 | purified ALR, DTT oxidation, H2O2 HRP-luminol luminescence | 290,000 tested, 3.8% active | inhibition, % (concentration not given with the values);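 active = mean replicate inhibition above about 79%, with every replicate also reaching it, limit read from the data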
Target sequence (P55789 whole entry, looked up): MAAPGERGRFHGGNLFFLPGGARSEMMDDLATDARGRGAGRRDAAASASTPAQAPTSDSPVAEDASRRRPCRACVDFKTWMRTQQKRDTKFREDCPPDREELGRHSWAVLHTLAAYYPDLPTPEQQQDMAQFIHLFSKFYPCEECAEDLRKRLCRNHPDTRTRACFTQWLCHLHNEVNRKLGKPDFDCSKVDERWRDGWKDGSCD
Large screens that a line does not name were inactive; ! = a repeat was not active. Only some compounds are listed: those with a hit (about 6.8% of all), similar ones and a draw of the others.

COc1ccccc1NC(=S)NNC(=O)c1nn(C)c(C)c1Cl	PHOSPHO1 block 79
Cc1ccc(S(=O)(=O)N(C)c2ccccc2C(=O)NC2CCCC2)cc1	HSF1 inhib -72
S=c1nc(-c2csc3c2CCCC3)[nH][nH]1	ALR H2O2 inh 99
CCOC(=O)c1ccc(NC(=O)c2ccccc2)cc1	none
Oc1ccc(N=Cc2cc(Br)c(N3CCOCC3)o2)cc1	ALR H2O2 inh 86
CS(=O)(=O)Nc1cccc(C2=NN(C(=O)CCCC(=O)O)C(c3cccs3)C2)c1 (stereo not given)	HSF1 activator 63
COC(=O)c1ccc(CSc2nc3c(cnn3-c3ccc(C)c(C)c3)c(=O)[nH]2)o1	none (no result: AI-2 QS mod, HSF1 inhib, HSF1 activator)
CCOC(=O)c1cn(CC)c2cc(N3CCN(C)CC3)c(F)cc2c1=O	none
O=C(NNS(=O)(=O)c1cc(Cl)cc(Cl)c1)c1sccc1-n1cccc1	ALR H2O2 inh 87.9
Nc1ccccc1C(=O)N=Nc1[nH]c(N)c2ccccc12	none
O=C(/C=C/c1ccc2c(c1)OCO2)Nc1nc(-c2ccccc2)cs1	none
O=[N+]([O-])c1ccccc1N/N=C\c1ccccc1F	HSF1 activator 65
COc1ccc(NC(=O)C2CCN(S(=O)(=O)c3cccc4nonc34)CC2)c(OC)c1	none
Cc1[nH]c(=O)[nH]c(=O)c1S(=O)(=O)Nc1ccc(F)cc1F	none (no result: HCV core dimer)
O=c1c2ccccc2sc2ccc(NCCCN3CCOCC3)cc12	none (no result: PHOSPHO1 block)
OCc1cccc[n+]1Cc1ccccc1	none (no result: PHOSPHO1 block)
c1csc(-c2ncc3ccccn23)c1	none
C/C(CC(=O)Nc1cccc2c1CCCC2)=N\NC(=O)COc1ccccc1	HSF1 activator 61
Oc1nc(Nc2ccc(F)cc2)sc1/C=C1\C=Nc2ccccc21	none
Clc1ccccc1-c1nnc2sc(-c3ccco3)nn12	none
N#Cc1c(SCC(=O)Nc2ccccc2C(F)(F)F)sc2c(O)cc(=O)[nH]c12	none
COC(=O)CCS(=O)(=O)c1nc(-c2ccccc2)cc(C(F)(F)F)n1	HSF1 inhib -94, ALR H2O2 inh 98
O=C(COc1ccccc1)Nc1nnc(-c2ccc(Cl)s2)o1	AI-2 QS mod -87.0 (no result: ALR H2O2 inh)
Nc1nc(SCC(=O)c2cc3ccccc3o2)n[nH]1	ALR H2O2 inh 97.9
O=C(Cn1cnc2ccccc2c1=O)N1CCOCC1	none (no result: ALR H2O2 inh)
CCCn1c(/C=C/c2ccco2)nc2ccccc21	HCV core dimer 51, ALR H2O2 inh 89
CN(C)c1ccc(NC(=O)CSc2nc3ccccc3c(=O)n2CC2CCCO2)cc1 (stereo not given)	ALR H2O2 inh 86.8
Cc1ccc(N2CCC(N3CCN(C)C(CCO)C3)CC2)cc1 (stereo not given)	ALR H2O2 inh 98.8
O=c1[nH]c(/C=C\c2cccc(O)c2)nc(O)c1[N+](=O)[O-]	none
c1ccc2c(CNc3ccc(CNc4ncn[nH]4)cc3)cccc2c1	none
O=C(Cc1ccccc1)NC(=S)Nc1cccc(C(F)(F)F)c1	none (no result: ALR H2O2 inh)
O=[N+]([O-])c1cc(S(=O)(=O)N2CCCCCC2)ccc1Cl	none (no result: AI-2 QS mod, HSF1 inhib, HSF1 activator, HCV core dimer, ALR H2O2 inh)
COc1cc([N+](=O)[O-])ccc1NC(=O)C[n+]1cccc(C)c1	none (no result: ALR H2O2 inh)
Cc1cc(C)c(S(=O)(=O)Nc2ccc(O)c(Sc3ncn[nH]3)c2)cc1C	none
COc1ccc(NC(=O)CSc2ccc3c(c2)OCCO3)cc1S(N)(=O)=O	none (no result: AI-2 QS mod, HSF1 inhib, PHOSPHO1 block, HSF1 activator, HCV core dimer)
N#CCSc1nc2ccccc2c2nc3ccccc3n12	HSF1 activator 68
CCOC(=O)c1c(/N=C/c2cc([N+](=O)[O-])ccc2O)sc(C)c1C	ALR H2O2 inh 98
Cc1cc(NC(=O)Cn2cc([N+](=O)[O-])cn2)no1	none
